Source: publication PMC11771645 (Journal of Clinical Pharmacology, 2024)
Entries after “also recorded” stand apart in the source; their conditions may differ. Read-outs that look alike come from different tables or passages of the source.

Experiments:
Food-effect study = type: in vivo, human
[1] = patients with Friedreich's ataxia; cited from earlier work
CYP3A4 [2] = conditions: cited from earlier work
CYP2C19 = conditions: clinical doses; cited from earlier work
[3] = tested on: breast cancer resistance protein (BCRP); conditions: clinical doses; cited from earlier work
CYP3A4 [4] = test: In vitro CYP3A4 induction; type: in vitro ADME, human
CYP3A4 [5] = biological target: CYP3A4 (Homo sapiens, UniProt P08684); test: Reaction phenotyping studies; type: in vitro ADME
Sequence of CYP3A4 (Homo sapiens, UniProt P08684) (P08684 whole entry): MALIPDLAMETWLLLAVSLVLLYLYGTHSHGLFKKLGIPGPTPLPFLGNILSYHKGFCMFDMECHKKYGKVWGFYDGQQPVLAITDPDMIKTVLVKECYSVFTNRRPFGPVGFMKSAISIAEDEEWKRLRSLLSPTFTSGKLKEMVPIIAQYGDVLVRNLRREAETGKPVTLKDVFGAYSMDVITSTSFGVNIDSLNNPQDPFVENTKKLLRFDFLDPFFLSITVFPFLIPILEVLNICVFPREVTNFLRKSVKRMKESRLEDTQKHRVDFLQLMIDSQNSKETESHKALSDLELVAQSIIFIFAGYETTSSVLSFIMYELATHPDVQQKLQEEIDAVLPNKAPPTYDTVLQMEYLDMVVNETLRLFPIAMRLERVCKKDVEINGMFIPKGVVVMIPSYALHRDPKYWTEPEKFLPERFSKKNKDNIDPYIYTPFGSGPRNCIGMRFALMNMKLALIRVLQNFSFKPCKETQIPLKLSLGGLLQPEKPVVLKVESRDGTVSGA

CYP3A4 [6] = conditions: cited from earlier work; remark: listed apart in the source
[7] = Unbound fraction in plasma; type: in vitro ADME; conditions: human
CYP1A2 = test: In vitro CYP1A2 induction; type: in vitro ADME, human
[8] = oral dose, male subjects; cited from earlier work
CYP2C9 = conditions: clinical doses; cited from earlier work
[9] = Phase 2 Friedreich's ataxia study, observed PK; type: in vivo; conditions: human, plasma, oral, geometric mean; for AUC: AUC0‐8 h
In short: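 Phase 2 study in patients with Friedreich's ataxia, with repeated oral dosing of the test compound at 200 mg or 400 mg TID. Observed plasma Cmax and AUC0-8 h were summarised as geometric means on Day 1 and Day 91. These observed data served to verify the PBPK model, with simulated exposures judged accurate if within 1.5-fold of observed.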

[10] = Clinical PK in healthy volunteer studies; type: in vivo, human
[11] = 400 mg vatiquinone with 600 mg rifampicin
[12] = Observed, Vatiquinone + Rifampicin (14 days TID, 600 mg)
[13] = 400 mg vatiquinone with 200 mg itraconazole
[14] = Observed, Vatiquinone + Itraconazole (5 days TID, 200 mg)
[15] = in the presence of itraconazole

CC(C)=CCC/C(C)=C/CC/C(C)=C/CC[C@@](C)(O)CCC1=C(C)C(=O)C(C)=C(C)C1=O [Vatiquinone, alpha‐tocotrienol quinone]
AUC, low‐fat meals compared with fasted (Food-effect study): 8 fold
tolerability [1]: well tolerated with no dose‐limiting toxicities
decrease in vatiquinone AUC0‐inf (CYP3A4 [2]; [11]): ~46%
decrease in vatiquinone Cmax (CYP3A4 [2]; [11]): approximately 36%
AUC0‐inf, geometric mean (CYP3A4 [2]; [12]): 1.83 µg·h/mL
Cmax, geometric mean (CYP3A4 [2]; [12]): 0.619 µg/mL
effect of vatiquinone on CYP2C19 substrate (omeprazole) exposure (CYP2C19): did not have a significant impact; also recorded: lack of a clinically relevant effect
effect of vatiquinone on BCRP substrate (rosuvastatin) exposure [3]: did not have a significant impact; also recorded: lack of a clinically relevant effect
CYP3A4 Indmax (CYP3A4 [4]; Scaled using rifampicin data): 4.26
EC50 (CYP3A4 [4]; human): 3.7 µM
CYP3A4 induction potential (CYP3A4 [4]; in vitro data): borderline potential inducer
enzyme mediating vatiquinone metabolism (CYP3A4 [5]): mainly mediated by CYP3A4
increase in vatiquinone AUC0‐inf (CYP3A4 [6]; [13]): ~2.9 fold
increase in vatiquinone Cmax (CYP3A4 [6]; [13]): approximately 3.5 fold
AUC0‐inf, geometric mean (CYP3A4 [6]; [14]): 11,300 h•ng/mL
Cmax, geometric mean (CYP3A4 [6]; [14]): 3.43 µg/mL
increase in vatiquinone AUC0‐inf (CYP3A4 [6]; [15]): ~188%
increase in vatiquinone Cmax (CYP3A4 [6]; [15]): approximately 245%
fraction unbound [7]: 0.022
CYP1A2 Indmax (CYP1A2; In vitro study): 2.61
CYP1A2 Indmax (CYP1A2; Scaled using omeprazole data): 1.04
EC50 (CYP1A2; human): 1.8 µM
CYP1A2 induction potential (CYP1A2; in vitro data): borderline potential inducer
mean cumulative recovery [8]: 92.9%
recovery of unchanged vatiquinone in feces [8]: 6.77 % of dose
effect of vatiquinone on CYP2C9 substrate (tolbutamide) exposure (CYP2C9): did not have a significant impact; also recorded: lack of a clinically relevant effect
AUC ([9]; 200 mg, 200 mg TID, Day 1, patients with Friedreich's ataxia): 1.03 µg·h/mL
AUC ([9]; 200 mg, 200 mg TID, Day 91): 1.95 µg·h/mL
Cmax ([9]; 200 mg, 200 mg TID, Day 1): 0.466 µg/mL
Cmax ([9]; 200 mg, 200 mg TID, Day 91): 0.689 µg/mL
AUC ([9]; 400 mg, 400 mg TID, Day 1, patients with Friedreich's ataxia): 2.43 µg·h/mL
AUC ([9]; 400 mg, 400 mg TID, Day 91): 3.49 µg·h/mL
Cmax ([9]; 400 mg, 400 mg TID, Day 1): 1.02 µg/mL
Cmax ([9]; 400 mg, 400 mg TID, Day 91): 0.905 µg/mL
ka ([10]; Clinical study): 1.27 h⁻¹
tlag ([10]; Clinical study): 3.67 h
CL/F (apparent oral clearance) ([10]; healthy volunteer studies, from AUC0-inf in the absence of itraconazole): 94.3 L/h
half-life ([10]; human, in vivo, oral): ~9 h
